ChEMBL document CHEMBL4732217, “Design, synthesis, biological evaluation, and docking studies of novel (imidazol-5-yl)pyrimidine-based derivatives as dual BRAF/p38α inhibitors” (Eur J Med Chem, 2021)

What was measured:
[1] = molecular target: T1, Mitogen-activated protein kinase 14 (Homo sapiens, UniProt Q16539); assay: Inhibition of p38 alpha (unknown origin) at 10 uM using Ser/Thr 15 as substrate incubated for 1 hr in presence of ATP by Z'-Lyte assay relative to control
In short: (§1)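 Run by a commercial kinase profiling service at 100 µM ATP. Single-point screening was followed by 5-point titration (1 nM, 10 nM, 100 nM, 1 µM, 10 µM) for IC50.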

[2] = tested on: Serine/threonine-protein kinase B-raf (Homo sapiens), P15056 [V600E]; assay: Inhibition of BRAF V600E mutant (unknown origin) at 10 uM using Ser/Thr 03 as substrate after 1 hr in presence of ATP by Z'-LYTE assay relative to control; in short: as §1
Sequence of Serine/threonine-protein kinase B-raf (Homo sapiens), P15056 [V600E] (P15056 whole entry V600E): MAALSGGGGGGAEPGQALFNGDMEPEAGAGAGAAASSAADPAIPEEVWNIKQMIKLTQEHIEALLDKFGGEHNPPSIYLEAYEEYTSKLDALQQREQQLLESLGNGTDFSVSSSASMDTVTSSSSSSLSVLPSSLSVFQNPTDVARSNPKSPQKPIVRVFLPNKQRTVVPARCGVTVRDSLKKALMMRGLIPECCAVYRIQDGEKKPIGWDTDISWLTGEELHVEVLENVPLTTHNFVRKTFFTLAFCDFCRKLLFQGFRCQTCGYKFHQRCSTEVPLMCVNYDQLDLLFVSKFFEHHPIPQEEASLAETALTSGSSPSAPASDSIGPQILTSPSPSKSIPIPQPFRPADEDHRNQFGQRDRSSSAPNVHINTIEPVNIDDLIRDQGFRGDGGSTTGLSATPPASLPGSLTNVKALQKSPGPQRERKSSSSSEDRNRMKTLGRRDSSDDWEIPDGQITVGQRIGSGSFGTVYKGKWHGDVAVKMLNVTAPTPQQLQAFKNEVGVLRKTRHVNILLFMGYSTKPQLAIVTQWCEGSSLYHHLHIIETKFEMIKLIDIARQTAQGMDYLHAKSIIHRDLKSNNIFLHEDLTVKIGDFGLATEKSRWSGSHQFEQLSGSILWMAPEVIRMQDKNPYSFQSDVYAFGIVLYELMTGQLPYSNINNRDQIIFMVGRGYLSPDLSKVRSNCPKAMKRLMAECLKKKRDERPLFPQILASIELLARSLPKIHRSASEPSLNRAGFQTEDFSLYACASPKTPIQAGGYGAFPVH

LOX IMVI = assay: cells; format: functional, cell-based; details: Homo sapiens, 24 h
[3] = molecular target: T2, Serine/threonine-protein kinase B-raf (Homo sapiens, UniProt P15056, V600E); assay: Inhibition of BRAF V600E mutant (unknown origin) using Ser/Thr 03 as substrate after 1 hr in presence of ATP by Z'-LYTE assay
T2 sequence (P15056 2-766 V600E limits assumed): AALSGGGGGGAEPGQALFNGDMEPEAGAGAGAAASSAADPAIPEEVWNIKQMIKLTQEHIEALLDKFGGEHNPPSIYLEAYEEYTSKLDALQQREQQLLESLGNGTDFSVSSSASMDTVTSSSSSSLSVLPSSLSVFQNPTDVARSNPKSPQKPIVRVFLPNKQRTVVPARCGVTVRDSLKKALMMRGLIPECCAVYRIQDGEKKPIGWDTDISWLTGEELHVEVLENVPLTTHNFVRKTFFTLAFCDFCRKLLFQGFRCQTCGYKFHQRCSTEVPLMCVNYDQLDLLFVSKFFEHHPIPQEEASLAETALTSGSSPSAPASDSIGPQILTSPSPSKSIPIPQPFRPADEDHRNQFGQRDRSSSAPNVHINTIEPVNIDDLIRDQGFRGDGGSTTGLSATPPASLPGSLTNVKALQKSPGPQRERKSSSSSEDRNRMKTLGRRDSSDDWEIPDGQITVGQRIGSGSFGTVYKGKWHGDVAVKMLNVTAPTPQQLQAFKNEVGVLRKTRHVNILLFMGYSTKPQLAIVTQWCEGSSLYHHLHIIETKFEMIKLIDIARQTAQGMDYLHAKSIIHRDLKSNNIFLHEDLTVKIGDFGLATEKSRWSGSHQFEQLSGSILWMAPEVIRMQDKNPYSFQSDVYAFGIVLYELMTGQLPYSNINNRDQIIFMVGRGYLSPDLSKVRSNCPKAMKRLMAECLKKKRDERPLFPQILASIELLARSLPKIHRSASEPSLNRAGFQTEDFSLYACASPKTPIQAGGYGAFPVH

[4] = Selectivity index, ratio of IC50 for human IOSE-80PC cells to IC50 for human LOX IMVI cells
In short: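 IC50 against IOSE-80PC normal ovarian epithelial cells (MTT, 5-dose) divided by IC50 against LOX-IMVI melanoma cells (MTT, 24 h compound exposure, means of duplicate experiments ± S.D.).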

[5] = Cytotoxicity against human IOSE-80PC cells assessed as reduction in cell viability incubated for 24 hrs by MTT assay; format: cell-based, IOSE80pc
In short: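 Human ovarian epithelial IOSE-80PC cells grown in RPMI 1640 with FBS and penicillin-streptomycin, seeded at 1 × 10⁵/mL, exposed to a range of compound concentrations in 5-dose mode. Viability read by MTT; IC50 derived.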

[6] = molecular target: T1, Mitogen-activated protein kinase 14; assay: Inhibition of p38 alpha (unknown origin) using Ser/Thr 15 as substrate incubated for 1 hr in presence of ATP by Z'-Lyte assay
RAW264.7 = assay: Potency index, ratio of BAY 11-7082 IC50 to compound IC50 for inhibition of LPS stimulated TNF-alpha production in mouse RAW264.7 macrophages; format: functional
[7] = Inhibition of LPS stimulated TNF-alpha production in mouse RAW264.7 macrophages at 1 uM preincubated for 1 hr followed by LPS stimulation and measured after 24 hrs by EIA relative to control; format: functional; details: time 25 hrs
In short: (§2)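 RAW 264.7 macrophages plated at 2 × 10⁵ cells per well and left overnight. Pretreated 1 h with compound, then stimulated 24 h with lipopolysaccharide. TNF-α in culture supernatant measured by EIA. BAY 11-7082 reference tested at 0.5, 1.0, 5.0 and 10.0 µM. Values are means ± S.D.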

[8] = Inhibition of LPS stimulated TNF-alpha production in mouse RAW264.7 macrophages preincubated for 1 hr followed by LPS stimulation and measured after 24 hrs by EIA; format: functional; in short: as §2
[9] = tested on: Serine/threonine-protein kinase B-raf (Homo sapiens), P15056 [V600E]; assay: Potency index, ratio of staurosporine IC50 to compound IC50 for inhibition of BRAF V600E mutant (unknown origin)
[10] = molecular target: T1, Mitogen-activated protein kinase 14; assay: Potency index, ratio of PP2 IC50 to compound IC50 for inhibition of P38 alpha (unknown origin)
[11] = Inhibition of LPS stimulated TNF-alpha production in mouse RAW264.7 macrophages at 10 uM preincubated for 1 hr followed by LPS stimulation and measured after 24 hrs by EIA relative to control; format: functional; details: time 25 hrs; in short: as §2
[12] = molecular target: T2, Serine/threonine-protein kinase B-raf; assay: Inhibition of BRAF V600E mutant (unknown origin) preincubated for 20 mins followed by 33P-ATP addition and measured after 2 hrs by HotSpot kinase assay

T1 sequence (Q16539 whole entry): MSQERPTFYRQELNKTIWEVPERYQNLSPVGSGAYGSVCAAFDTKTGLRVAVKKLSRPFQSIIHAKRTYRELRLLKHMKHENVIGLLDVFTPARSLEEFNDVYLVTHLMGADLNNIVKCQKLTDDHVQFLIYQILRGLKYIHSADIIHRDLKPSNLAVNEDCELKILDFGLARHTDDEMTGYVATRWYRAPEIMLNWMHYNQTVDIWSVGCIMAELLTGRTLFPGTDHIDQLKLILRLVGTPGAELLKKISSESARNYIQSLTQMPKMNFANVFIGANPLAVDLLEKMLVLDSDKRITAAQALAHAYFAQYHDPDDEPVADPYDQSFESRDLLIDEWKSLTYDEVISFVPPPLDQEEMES

COc1cc(-c2nc(-c3ccccc3)[nH]c2-c2ccnc(NCCCNS(=O)(=O)c3ccc(Cl)cc3)n2)ccc1F
inhibition [1]: 72.8% | inhibition [2]: 79.2% | IC50 (LOX IMVI): 83.1 µM

COc1cc(-c2nc(-c3ccccc3)[nH]c2-c2ccnc(NCCCNS(=O)(=O)c3ccc(Br)cc3)n2)ccc1F
inhibition [1]: 73.4% | inhibition [2]: 81.5% | IC50 (LOX IMVI): 33.9 µM

COc1cc(-c2nc(-c3ccccc3)[nH]c2-c2ccnc(NCCCNS(=O)(=O)c3ccc(F)cc3)n2)ccc1Cl
inhibition [1]: 62.1% | inhibition [2]: 81% | IC50 (LOX IMVI): 4.53 µM

O=S(=O)(NCCCNc1nccc(-c2[nH]c(-c3ccccc3)nc2-c2ccc(Cl)c(O)c2)n1)c1ccc(Br)cc1
IC50 [3]: 0.0218 µM | inhibition [1]: 73.7% | inhibition [2]: 97.3% | IC50 (LOX IMVI): 15.5 µM

COc1cc(-c2nc(-c3ccccc3)[nH]c2-c2ccnc(NCCCNS(=O)(=O)c3cccc4ccccc34)n2)ccc1F
inhibition [1]: 44.4% | inhibition [2]: 81% | IC50 (LOX IMVI): 14.9 µM

COc1cc(-c2nc(-c3ccccc3)[nH]c2-c2ccnc(NCCCNS(=O)(=O)c3ccc(C(F)(F)F)cc3)n2)ccc1F
inhibition [1]: 48.6% | inhibition [2]: 42.4% | IC50 (LOX IMVI): 75.2 µM

O=S(=O)(NCCCNc1nccc(-c2[nH]c(-c3ccccc3)nc2-c2ccc(Cl)c(O)c2)n1)c1ccc(F)cc1
inhibition [1]: 85.5% | inhibition [2]: 97.1% | Ratio IC50 [4]: > 4.35 | IC50 [5]: > 10 µM | IC50 (LOX IMVI): 2.3 µM

O=S(=O)(NCCCNc1nccc(-c2[nH]c(-c3ccccc3)nc2-c2ccc(F)c(O)c2)n1)c1ccc(F)cc1
inhibition [1]: 91.4% | inhibition [2]: 97% | IC50 (LOX IMVI): 19.2 µM

Cc1ccc(S(=O)(=O)NCCCNc2nccc(-c3[nH]c(-c4ccccc4)nc3-c3ccc(Cl)c(O)c3)n2)cc1
IC50 [3]: 0.00804 µM | inhibition [1]: 70.8% | inhibition [2]: 101% | IC50 (LOX IMVI): 6.02 µM

O=S(=O)(NCCCNc1nccc(-c2[nH]c(-c3ccccc3)nc2-c2ccc(F)c(O)c2)n1)c1ccccc1
IC50 [6]: 0.21 µM | IC50 [3]: 0.00562 µM | inhibition [1]: 87% | inhibition [2]: 98.4% | IC50 (LOX IMVI): 9.58 µM

O=S(=O)(NCCCNc1nccc(-c2[nH]c(-c3ccccc3)nc2-c2ccc(Cl)c(O)c2)n1)c1ccc(C(F)(F)F)cc1
inhibition [1]: 54.3% | inhibition [2]: 99.2% | IC50 (LOX IMVI): 10.1 µM

COc1cc(-c2nc(-c3ccccc3)[nH]c2-c2ccnc(NCCCNS(=O)(=O)c3ccc(Br)cc3)n2)ccc1Cl
inhibition [1]: 30% | inhibition [2]: 88.3% | IC50 (LOX IMVI): 23.7 µM

COc1cc(-c2nc(-c3ccccc3)[nH]c2-c2ccnc(NCCCNS(=O)(=O)c3cccc(F)c3)n2)ccc1Cl
inhibition [1]: 58.3% | inhibition [2]: 84.9% | IC50 (LOX IMVI): 5.11 µM

O=S(=O)(NCCCNc1nccc(-c2[nH]c(-c3ccccc3)nc2-c2ccc(Cl)c(O)c2)n1)c1cccc2ccccc12
inhibition [1]: 51.1% | inhibition [2]: 96.2% | IC50 (LOX IMVI): 7.72 µM

COc1cc(-c2nc(-c3ccccc3)[nH]c2-c2ccnc(NCCCNS(=O)(=O)c3cccc(F)c3)n2)ccc1F
inhibition [1]: 82.7% | inhibition [2]: 72.5% | Ratio IC50 [4]: > 11.1 | IC50 [5]: > 10 µM | IC50 (LOX IMVI): 0.9 µM

Cc1ccc(S(=O)(=O)NCCCNc2nccc(-c3[nH]c(-c4ccccc4)nc3-c3ccc(F)c(O)c3)n2)cc1
IC50 [6]: 0.2 µM | IC50 [3]: 0.00868 µM | inhibition [1]: 87.8% | inhibition [2]: 101% | IC50 (LOX IMVI): 26.3 µM

O=S(=O)(NCCCNc1nccc(-c2[nH]c(-c3ccccc3)nc2-c2ccc(F)c(O)c2)n1)c1ccc(Cl)cc1
inhibition [1]: 84.9% | inhibition [2]: 93.9% | IC50 (LOX IMVI): 14.2 µM

COc1cc(-c2nc(-c3ccccc3)[nH]c2-c2ccnc(NCCCNS(=O)(=O)c3ccc(C)cc3)n2)ccc1Cl
inhibition [1]: 50.4% | inhibition [2]: 88.2% | IC50 (LOX IMVI): 18.6 µM

COc1cc(-c2nc(-c3ccccc3)[nH]c2-c2ccnc(NCCCNS(=O)(=O)c3ccccc3)n2)ccc1F
inhibition [1]: 83.5% | inhibition [2]: 77.3% | IC50 (LOX IMVI): 4.52 µM

COc1cc(-c2nc(-c3ccccc3)[nH]c2-c2ccnc(NCCCNS(=O)(=O)c3ccc(C(F)(F)F)cc3)n2)ccc1Cl
inhibition [1]: 18.9% | inhibition [2]: 55.9% | Ratio IC50 [4]: > 5.62 | IC50 [5]: > 10 µM | IC50 (LOX IMVI): 1.78 µM

O=S(=O)(NCCCNc1nccc(-c2[nH]c(-c3ccccc3)nc2-c2ccc(F)c(O)c2)n1)c1cccc(F)c1
IC50 [6]: 0.14 µM | IC50 [3]: 0.0303 µM | inhibition [1]: 90.5% | inhibition [2]: 100% | IC50 (LOX IMVI): 7.89 µM

O=S(=O)(NCCCNc1nccc(-c2[nH]c(-c3ccccc3)nc2-c2ccc(Cl)c(O)c2)n1)c1cccc(F)c1
IC50 [3]: 0.0148 µM | inhibition [1]: 78.6% | inhibition [2]: 101% | IC50 (LOX IMVI): 33.6 µM

COc1cc(-c2nc(-c3ccccc3)[nH]c2-c2ccnc(NCCCNS(=O)(=O)c3ccccc3)n2)ccc1Cl
inhibition [1]: 58.6% | inhibition [2]: 80% | IC50 (LOX IMVI): 7.47 µM

O=S(=O)(NCCCNc1nccc(-c2[nH]c(-c3ccccc3)nc2-c2ccc(Cl)c(O)c2)n1)c1ccccc1
IC50 [3]: 0.00425 µM | inhibition [1]: 82.2% | inhibition [2]: 99.4% | Ratio IC50 [4]: > 3.8 | IC50 [5]: > 10 µM | IC50 (LOX IMVI): 2.63 µM

O=S(=O)(NCCCNc1nccc(-c2[nH]c(-c3ccccc3)nc2-c2ccc(F)c(O)c2)n1)c1ccc(O)cc1
IC50 [6]: 0.085 µM | IC50 [3]: 0.00249 µM | Ratio IC50 (RAW264.7): 53.8 | inhibition at 1 µM [7]: 85.2% | IC50 [8]: 0.0963 µM | inhibition [1]: 92.8% | inhibition [2]: 101% | Ratio IC50 [9]: 12.7 | Ratio IC50 [10]: 49.8 | inhibition at 10 µM [11]: 96.4% | IC50 (LOX IMVI): 13.9 µM

COc1cc(-c2nc(-c3ccccc3)[nH]c2-c2ccnc(NCCCNS(=O)(=O)c3cccc4ccccc34)n2)ccc1Cl
inhibition [1]: 27.1% | inhibition [2]: 90% | IC50 (LOX IMVI): 13.5 µM

COc1cc(-c2nc(-c3ccccc3)[nH]c2-c2ccnc(NCCCNS(=O)(=O)c3ccc(C)cc3)n2)ccc1F
inhibition [1]: 79.4% | inhibition [2]: 82.4% | IC50 (LOX IMVI): 2.59 µM

Cc1ccc(S(=O)(=O)/C=C/C#N)cc1
IC50 [8]: 5.18 µM

COc1cc(-c2nc(-c3ccccc3)[nH]c2-c2ccnc(NCCCNS(=O)(=O)c3ccc(F)cc3)n2)ccc1F
inhibition [1]: 84.1% | inhibition [2]: 80.1% | IC50 (LOX IMVI): 3.96 µM

COc1cc(-c2nc(-c3ccccc3)[nH]c2-c2ccnc(NCCCNS(=O)(=O)c3ccc(Cl)cc3)n2)ccc1Cl
inhibition [1]: 52.1% | inhibition [2]: 85.1% | IC50 (LOX IMVI): 60.9 µM

O=S(=O)(NCCNc1cc(-c2[nH]c(-c3ccccc3)nc2-c2cccc(O)c2)ccn1)c1ccc(O)cc1
IC50 [12]: 0.032 µM

COc1ccc(S(=O)(=O)NCCCNc2nccc(-c3[nH]c(-c4ccccc4)nc3-c3ccc(Cl)c(OC)c3)n2)cc1
inhibition [1]: 54.6% | inhibition [2]: 91.1% | IC50 (LOX IMVI): 1.8 µM

O=S(=O)(NCCCNc1nccc(-c2[nH]c(-c3ccccc3)nc2-c2ccc(F)c(O)c2)n1)c1ccc(C(F)(F)F)cc1
inhibition [1]: 65.4% | inhibition [2]: 98.4% | Ratio IC50 [4]: > 4.08 | IC50 [5]: > 10 µM | IC50 (LOX IMVI): 2.45 µM

O=S(=O)(NCCCNc1nccc(-c2[nH]c(-c3ccccc3)nc2-c2ccc(Cl)c(O)c2)n1)c1ccc(O)cc1
IC50 [3]: 0.00781 µM | inhibition [1]: 77.6% | inhibition [2]: 101% | IC50 (LOX IMVI): 36.8 µM

O=S(=O)(NCCCNc1nccc(-c2[nH]c(-c3ccccc3)nc2-c2ccc(F)c(O)c2)n1)c1ccc(Br)cc1
IC50 [6]: 0.33 µM | IC50 [3]: 0.0263 µM | inhibition [1]: 84.8% | inhibition [2]: 100% | IC50 (LOX IMVI): 5.66 µM

COc1ccc(S(=O)(=O)NCCCNc2nccc(-c3[nH]c(-c4ccccc4)nc3-c3ccc(F)c(OC)c3)n2)cc1
inhibition [1]: 88.5% | inhibition [2]: 89.1% | IC50 (LOX IMVI): 6.13 µM

O=S(=O)(NCCCNc1nccc(-c2[nH]c(-c3ccccc3)nc2-c2ccc(Cl)c(O)c2)n1)c1ccc(Cl)cc1
inhibition [1]: 70.8% | inhibition [2]: 99.7% | IC50 (LOX IMVI): 61.3 µM

O=S(=O)(NCCCNc1nccc(-c2[nH]c(-c3ccccc3)nc2-c2ccc(F)c(O)c2)n1)c1cccc2ccccc12
inhibition [1]: 79.8% | inhibition [2]: 99.8% | IC50 (LOX IMVI): 3.71 µM
